According to paper PMC2939291 (Experimental parasitology, 2010):
In brackets after ≈: the same amount, converted by molar mass. Like-named read-outs stand apart in the source and are kept apart here.

Columns and labels:
[1] = tested on: Leishmania amazonensis infected cells; assay: Infection measured by standard Giemsa staining of cells; assay type: cell-based
[2] = standard doses (0.3 mg/kg days 1 and 2, increasing to 0.5 mg/kg) during clinical therapy; ref Atkinson, Jr. and Bennett, 1978; cited from earlier work
[3] = tested on: GFP-transfected Leishmania (Viannia) panamensis amastigotes in U937 cell line; conditions: L. (V.) panamensis in U937 cells, GFP flow cytometry; ref Varela et al., 2009; cited from earlier work
[4] = tested on: egfp transfected Leishmania amazonensis amastigotes in PBMC derived macrophages; assay: microbe, parasite or virus in culture; assay type: cell-based
[5] = tested on: egfp transfected Leishmania amazonensis amastigotes in THP-1 cells; assay: microbe, parasite or virus in culture; assay type: cell-based
[6] = tested on: human PBMC derived macrophages; assay type: cell-based
THP-1 cells = assay: Trypan blue dye exclusion cytotoxicity test, THP-1 cells; assay type: cell-based, human
How it was run: (§1)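 Macrophages prepared before testing: THP-1 cells were grown in RPMI 1640 with 10% heat-inactivated FBS at 37°C and 5% CO2, then stimulated with 20 nM PMA. PBMC-derived cells were stimulated with autologous platelet-poor serum. After test compound exposure, clear (viable) and blue cells were counted on a hemocytometer to give percent viability. CC50 came from a variable-slope sigmoidal fit normalised to untreated cells. Assays were run in duplicate.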

[7] = tested on: human PBMC derived macrophages; assay: Trypan blue dye exclusion cytotoxicity test, human PBMC derived macrophages; assay type: cell-based
How it was run: as §1

With `C[C@@H]1[C@H](O)[C@@H](C)/C=C/C=C/C=C/C=C/C=C/C=C/C=C/[C@H](O[C@@H]2O[C@H](C)[C@@H](O)[C@H](N)[C@@H]2O)C[C@@H]2O[C@](O)(C[C@@H](O)C[C@@H](O)[C@H](O)CC[C@@H](O)C[C@@H](O)CC(=O)O[C@H]1C)C[C@H](O)[C@H]2C(=O)O` [Amphotericin B, amphotericin B] as the molecule, how does the EC50 [1] read?
The EC50 was 0.074 µg/mL (≈ 0.0801 µM).

What about the serum level [2] of the same molecule?
The serum level was “above 0.2 μg/ml”.

What about the EC50 [3] of the same molecule?
Its EC50 is 0.078 µg/mL (≈ 0.0844 µM).

And the EC50 ([4]; Leishmania amazonensis, in Homo sapiens)?
The EC50 was 0.179 ± 0.035 µg/mL (≈ 0.194 µM).

And the “Selective Index (SI)” value ([4]; human PBMC derived macrophages, ratio of EC50 and CC50)?
The value was 355.9.

And the “Selective Index (SI)” value ([4]; human PBMC derived macrophages, ratio of EC50 and CC50, listed as amphotericin B)?
The value was 356.

What about the EC50 ([5]; Leishmania amazonensis, THP-1) of the same molecule?
The EC50 was 0.1445 ± 0.0005 µg/mL (≈ 0.156 µM).

And the “Selective Index (SI)” value ([5]; THP-1 cells, ratio of EC50 and CC50)?
Its value is 105.2.

Which results are given for `CCCCCCCCCCCCCCCCOP(=O)([O-])OCC[N+](C)(C)C` [Miltefosine, miltefosine]?
toxicity against the macrophages [6]: significant toxicity; Selective Index (SI) [4]: 6.13; Selective Index (SI) [5]: 1.51

Which CC50 (THP-1 cells) does the source give for `O.O.O.O.O.O.O.O.O.O=C([O-])[C@@H]1[O][Sb](=[O])([O][Sb]2(=[O])[O][C@H]([C@H](O)CO)[C@H](O)[C@H](C(=O)[O-])[O]2)[O][C@H]([C@H](O)CO)[C@@H]1O.[Na+].[Na+].[Na+]` (stereo partly drawn) [Sodium stibogluconate, sodium stibogluconate] here?
The CC50 was 4600 ± 1100 µg/mL.

What about the CC50 [7] of the same molecule?
Its CC50 is 6300 ± 2800 µg/mL.

And the EC50 ([4]; human PBMC derived macrophages, GFP fluorescence)?
Its EC50 is 194.8 ± 36.4 µg/mL.

With meglumine antimoniate as the molecule, how does the EC50 [3] read?
The EC50 was 20 µg/mL.
